Results of several laboratories.
Lines come from different studies, so protocols differ.
SETD7: Histone-lysine N-methyltransferase SETD7 (SETD7, Homo sapiens, UniProt Q8WTS6)
MMP2: 72 kDa type IV collagenase (MMP2, Homo sapiens, UniProt P08253)
CNR2: Cannabinoid receptor 2 (CNR2, Homo sapiens, UniProt P34972)
Akr1b1: Aldo-keto reductase family 1 member B1 (Akr1b1, Rattus norvegicus, UniProt P07943)
ADRB2: Beta-2 adrenergic receptor (ADRB2, Homo sapiens, UniProt P07550)
HDAC7: Histone deacetylase 7 (HDAC7, Homo sapiens, UniProt Q8WUI4)
P2RY6: P2Y purinoceptor 6 (P2RY6, Homo sapiens, UniProt Q15077)
Trpc6: Short transient receptor potential channel 6 (Trpc6, Mus musculus, UniProt Q61143)
CSNK1A1: Casein kinase I isoform alpha (CSNK1A1, Homo sapiens, UniProt P48729)
SLC22A2: Solute carrier family 22 member 2 (SLC22A2, Homo sapiens, UniProt O15244)

CC/C(=C(\c1ccccc1)c1ccc(OCCN(C)C)cc1)c1ccccc1  IC50 (SETD7; enzyme activity, inhibitor): > 333 µM
Cc1noc(-c2cc3cc(-c4nc(C(=O)NCc5ccc(=O)[nH]c5)[nH]c4C)ccc3[nH]2)n1  IC50 (MMP2; enzyme activity, inhibitor): > 24 µM
Cc1ccc(NC(=O)c2nc(-c3ccc(Cl)cc3Cl)n(-c3ccc(OS(=O)(=O)CCC(F)(F)F)cc3)c2C)nc1  IC50 (CNR2; GTPγS binding, antagonist; cell membranes): 0.4 µM
O=C(Nc1ccc(Cl)cc1)Nc1cccc(-c2ccc[nH]2)c1  IC50 (CNR2; calcium signal, antagonist): > 10 µM
O=C(NO)c1ccc(CN(c2cnccn2)c2cnccn2)cc1  IC50 (Polyamine deacetylase HDAC10 (HDAC10, Homo sapiens, UniProt Q969S8); enzyme activity, inhibitor, fluorescence): > 10 µM
Cc1c(C(=O)N[C@H]2CCCC[C@H]2N)nc(-c2ccc(Cl)cc2Cl)n1-c1ccc(OS(=O)(=O)CCC(F)(F)F)cc1 (racemic)  IC50 (CNR2; GTPγS binding, antagonist; cell membranes): 0.805 µM
Cn1cc(-c2cc3cc(-c4cc(C(=O)NCc5ccc(C(=O)O)cc5)nn4C)ccc3[nH]2)cn1  IC50 (MMP2; enzyme activity, inhibitor): > 20 µM
COc1ccc2nc(/N=C3/NC(=O)C(=Cc4ccc(O)c(OC)c4)S3)sc2c1  IC50 (Akr1b1; enzyme activity, inhibitor, absorbance; pH 6.2): 0.83 µM
CN1C2CCCC1CC(NC(=O)c1nn(C)c3ccccc13)C2 (centres unmarked)  IC50 (ADRB2; ligand displacement, radioligand; cell membranes): 42.1 µM
COc1ccc2nc(/N=C3/NC(=O)C(=Cc4ccccc4)S3)sc2c1  IC50 (Akr1b1; enzyme activity, inhibitor, absorbance; pH 6.2): > 50 µM
CCCN(CCC)CCc1cccc2c1CC(=O)N2  IC50 (ADRB2; ligand displacement, radioligand; cell membranes): 200 µM
CCCC[C@H](NC(=O)C1CN(C)C1)c1ncc(-c2cc3ccccc3nc2OC)[nH]1  IC50 (HDAC7; enzyme activity, inhibitor): > 30 µM
NCC1OC(c2ccccc2)Cc2c1ccc(O)c2O (centres unmarked)  IC50 (ADRB2; ligand displacement, radioligand; cell membranes): 84.7 µM
O=[N+]([O-])C1=Cc2cc(C#Cc3ccc(F)cc3)ccc2OC1C(F)(F)F (centres unmarked)  IC50 (P2RY6; calcium signal, antagonist, fluorescence): 4.4 µM
COc1cc(O)c(CC=C(C)C)c2c1C(=O)CC(c1ccc(O)cc1)O2 (centres unmarked)  IC50 (Cytochrome P450 1B1 (CYP1B1, Homo sapiens, UniProt Q16678); enzyme activity, inhibitor, fluorescence; 15 min, pH 7.4): 0.48 µM
CCN(CC)CCNC(=O)c1cc(Cl)c(N)cc1OC  IC50 (ADRB2; ligand displacement, radioligand; cell membranes): 67.4 µM
CC(C)(C)OC(=O)NCC#Cc1ccc2c(c1)C=C([N+](=O)[O-])C(C(F)(F)F)O2 (centres unmarked)  IC50 (P2RY6; calcium signal, antagonist): ~1 µM
CN(C)CCN(C(=O)c1ccc(Cl)s1)c1nc2ccccc2s1  IC50 (Trpc6; calcium signal, fluorescence): 15.1 µM
Cc1noc(-c2cc3cc(-c4nc(C(=O)NCc5ccccc5)[nH]c4C)ccc3[nH]2)n1  IC50 (MMP2; enzyme activity, inhibitor): > 20 µM
CC(C)(C)n1nc(-c2ccc3nc(OC4CC4)ccc3c2)c(C(N)=O)c1N  IC50 (CSNK1A1; cell-free assay, inhibitor): > 10 µM
Cc1c(C(=O)NN2CCCCC2)nc(-c2ccc(Cl)cc2Cl)n1-c1ccc(OS(=O)(=O)CCC(F)(F)F)cc1  IC50 (CNR2; GTPγS binding, antagonist; cell membranes): 0.288 µM
COc1cc(N)c(Cl)cc1C(=O)NC1CCN(CCCOc2ccc(F)cc2)CC1OC (centres unmarked)  IC50 (ADRB2; ligand displacement, radioligand; cell membranes): 587 µM
COc1ccc2nc(/N=C3/NC(=O)C(=Cc4cc(I)c(O)c(OC)c4)S3)sc2c1  IC50 (Akr1b1; enzyme activity, inhibitor, absorbance; pH 6.2): > 50 µM
CCCN(CCCCOCCOCCOCCOCC(=O)N[C@H](C(=O)N1C[C@H](O)C[C@H]1C(=O)NCc1ccc(-c2scnc2C)cc1)C(C)(C)C)C[C@@H](C)NC(=O)c1ccc(-c2noc(C(F)(F)F)n2)cc1  IC50 (HDAC7; enzyme activity, inhibitor, fluorescence): 0.13 µM
Cn1c(=O)c([N+](=O)[O-])c(Cl)c2ccccc21  IC50 (Adenylate cyclase type 8 (Homo sapiens, UniProt P40145); cAMP, inhibitor): 1.6 µM
Cc1noc(-c2cc3cc(-c4cc(C(=O)NCc5ccc(C(=O)O)cc5)nn4C)ccc3[nH]2)n1  IC50 (MMP2; enzyme activity, inhibitor): > 20 µM
Cc1c(C(=O)N[C@@H]2CCCC[C@@H]2O)nc(-c2ccc(Cl)cc2Cl)n1-c1ccc(OS(=O)(=O)CCC(F)(F)F)cc1 (single isomer, unassigned)  IC50 (CNR2; GTPγS binding, antagonist; cell membranes): 0.44 µM
O=C(O)CSc1nnc(Br)n1-c1ccc(C2CC2)c2ccccc12  IC50 (SLC22A2; transporter uptake, inhibitor; MDCK-II; 5 min): > 300 µM
COc1ccc2c3ccnc(C(F)(F)F)c3n(CCCCN)c2c1  IC50 (Serine/threonine-protein kinase haspin (HASPIN, Homo sapiens, UniProt Q8TF76); enzyme activity, inhibitor, TR-FRET): 0.1 µM
O=S(=O)(Nc1ccc2cccc(O)c2n1)c1ccc(-c2ccccc2)cc1  IC50 (MMP2; enzyme activity, inhibitor, fluorescence): 48 µM
O=C(c1ccc(Cl)s1)N(CCN1CCCC1)c1nc2ccccc2s1  IC50 (Trpc6; calcium signal, fluorescence): 8.8 µM
CCNC(=O)c1nc(-c2ccc3[nH]c(-c4nc(C)no4)cc3c2)c(C)[nH]1  IC50 (MMP2; enzyme activity, inhibitor): > 20 µM
COc1ccc2nc(/N=C3/NC(=O)C(=Cc4cc(OC)c(O)c(OC)c4)S3)sc2c1  IC50 (Akr1b1; enzyme activity, inhibitor, absorbance; pH 6.2): 10.5 µM
Nc1ccc(-c2ccncc2)cc1NC(=O)N1CCCC1  IC50 (HDAC7; enzyme activity, inhibitor): > 33.3 µM
CCCC[C@H](NC(=O)[C@H](C)c1c(C)[nH]c2ccc(O)cc12)c1ncc(-c2cc3ccccc3nc2OC)[nH]1  IC50 (HDAC7; enzyme activity, inhibitor): > 45 µM
CC(C)c1nc(CN(C)C(=O)N[C@@H](CCN2CCOCC2)C(=O)N[C@H](CC[C@H](Cc2ccccc2)NC(=O)OCc2cncs2)Cc2ccccc2)cs1  IC50 (SLC22A2; transporter uptake, inhibitor; MDCK-II): 33 µM
CN1CCN(c2ccc(Nc3ncc4cc(C#N)c(=O)n(C5CCCC5)c4n3)cc2)CC1  IC50 (CSNK1A1; enzyme activity, inhibitor): > 10 µM
O=C(O)C(=O)CC(=O)c1cccc(N(Cc2ccccc2)Cc2ccccc2)c1  IC50 (Dual specificity protein phosphatase 3 (DUSP3, Homo sapiens, UniProt P51452); enzyme activity, inhibitor, absorbance; pH 7): 113 µM
C=CC(C)(C)c1cc(/C=C/C(=O)c2ccc(O)cc2)c(OC)cc1O  IC50 (SETD7; enzyme activity, inhibitor): > 333 µM
COc1c(OCC2CCCC2)cc2c(c1C=O)CC(O)OC2=O (centres unmarked)  IC50 (Receptor-type tyrosine-protein phosphatase S (PTPRS, Homo sapiens, UniProt Q13332); enzyme activity, inhibitor, absorbance): 0.6 to 0.7 µM
Cn1nc(C(=O)NCc2ccc(C(=O)O)cc2)cc1-c1ccc2[nH]c(-c3cncnc3)cc2c1  IC50 (MMP2; enzyme activity, inhibitor): > 20 µM
CN(C(=O)n1cnc(-c2ccc[n+]([O-])c2)c1)C1CCCCC1  IC50 (SLC22A2; transporter uptake, inhibitor; MDCK-II): > 33.3 µM
CCS(=O)(=O)N1CC(CC#N)(n2cc(-c3ncnc4[nH]ccc34)cn2)C1  IC50 (SLC22A2; transporter uptake, inhibitor, radiometric; 2 min): 11.6 µM
NC(=O)c1ccc[n+]([C@@H]2O[C@H](COP(=O)([O-])OP(=O)(O)OC[C@H]3O[C@@H](n4cnc5c(N)ncnc54)[C@H](O)[C@@H]3O)[C@@H](O)[C@H]2O)c1  IC50 (Protein mono-ADP-ribosyltransferase PARP6 (PARP6, Homo sapiens, UniProt Q2NL67); enzyme activity, inhibitor): 87 µM
CCC1(c2ccc(C)cc2)C(=O)N(C(=O)OC(C)C)N1C(=O)OC(C)C (centres unmarked)  IC50 (Monoacylglycerol lipase ABHD6 (Abhd6, Mus musculus, UniProt Q8R2Y0); enzyme activity, inhibitor): 3 µM
Cc1noc(-c2cc3cc(-c4nc(C(=O)NCc5ccncc5)[nH]c4C)ccc3[nH]2)n1  IC50 (MMP2; enzyme activity, inhibitor): > 20 µM
COc1cccc2sc(N(CCN3CCCC3)C(=O)c3ccc(Cl)s3)nc12  IC50 (Trpc6; calcium signal, fluorescence): 63.9 µM
